Most compounds without a hit are left out; they make up all but 1.5% or so of the library.
APJ antag: antagonists of human APJ apelin receptor; P35414; CHO-K1 APJ beta-arrestin complementation, luminescence; inhibition, % at 20 µM; 330,000 compounds, 0.32% hits; AID 2521;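 active = inhibition above about 40% at 20 µM, limit read from the data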;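 also: cells challenged with 10 nM apelin-13 agonist together with compound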
Target sequence (P35414 whole entry, looked up): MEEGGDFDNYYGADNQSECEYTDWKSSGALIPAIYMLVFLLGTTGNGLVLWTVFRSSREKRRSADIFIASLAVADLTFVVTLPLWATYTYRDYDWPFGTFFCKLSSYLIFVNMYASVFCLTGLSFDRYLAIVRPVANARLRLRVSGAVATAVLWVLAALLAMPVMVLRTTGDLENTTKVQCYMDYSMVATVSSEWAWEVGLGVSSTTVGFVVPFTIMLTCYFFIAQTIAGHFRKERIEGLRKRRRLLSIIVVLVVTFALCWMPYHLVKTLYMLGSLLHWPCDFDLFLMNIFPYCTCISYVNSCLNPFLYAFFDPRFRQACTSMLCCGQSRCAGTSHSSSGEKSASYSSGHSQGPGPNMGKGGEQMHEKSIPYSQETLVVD
CXCR6 block: blocks human CXCR6 beta-arrestin recruitment; 360,000 compounds, 0.36% hits; O00574; inhibition, % at 20 µM; CHO-K1 PathHunter CXCR6 beta-arrestin, luminescence; AID 602244; in the data active = inhibition above about 34%, passing the limit was not always enough;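 also: antagonist mode with CXCL16 agonist at 10 nM final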
Target sequence (O00574 whole entry, looked up): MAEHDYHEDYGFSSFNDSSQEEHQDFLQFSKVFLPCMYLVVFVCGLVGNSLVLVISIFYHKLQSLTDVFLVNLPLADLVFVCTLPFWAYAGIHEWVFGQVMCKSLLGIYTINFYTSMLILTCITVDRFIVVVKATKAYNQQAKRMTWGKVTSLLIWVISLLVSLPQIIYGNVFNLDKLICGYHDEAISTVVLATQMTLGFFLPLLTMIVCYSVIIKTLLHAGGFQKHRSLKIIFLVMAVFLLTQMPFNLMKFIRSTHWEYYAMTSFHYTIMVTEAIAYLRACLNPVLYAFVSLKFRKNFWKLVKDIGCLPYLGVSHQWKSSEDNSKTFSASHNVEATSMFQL
CCR6 antagonist: CCR6 (human) receptor antagonism; P51684; CHO-K1 CCR6 PathHunter beta-arrestin, luminescence, CCL20-stimulated; inhibition, % at 20 µM; 340,000 compounds, 0.49% hits; AID 493098;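 active = compounds whose inhibition of the agonist-driven luminescence signal at 20 µM reaches about 50%, limit read from the data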;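 also: cells stimulated with CCL20 at 14 nM final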
APJ ag: APJ receptor agonism; P35414; CHO-K1 APJ PathHunter beta-arrestin, luminescence; 0% DMSO wells, 100% apelin; activation, % at 20 µM; 330,000 compounds, 0.11% hits; AID 2520;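 active = activation more than six SD over the plate average, tested at 20 µM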
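Assay system: engineered CHO-K1 APJ arrestin reporter cells; Amount: 1000 CHO-K1 reporter cells seeded per well; Dosing: one dose, 20 µM compound, 1% DMSO; Times: compound stimulation 90 min at 25 °C, detection 60 min; Measured by: luminescent beta-gal fragment complementation, chemiluminescent substrate; Read-out: APJ–arrestin association signal; Controls: DMSO vs Apelin-13 10 nM.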
EBI2 antag: antagonists of human EBI2 receptor; P32249; EBI2 beta-arrestin recruitment, luminescence, 7a,25-OHC stimulated; inhibition, % at 5 µM; 360,000 compounds, 0.81% hits; in the data active = inhibition above about 38%;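 also: enzyme fragment complementation signal reports receptor beta-arrestin coupling in cells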
EBI2 conf: EBI2 (human) antagonism, single concentration confirmation. shares compounds with EBI2 antag. EBI2 beta-arrestin luminescence, 7a,25-OHC antagonism. inhibition, % at 5 µM. 2,400 compounds, 29% hits. AID 651997;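 active = inhibition of at least 50%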
EBI2 agonist: activates EBI2, counter-screen for EBI2 antagonists; AID 652000; EBI2-expressing cells, agonist mode, luminescence, 60 min; 0% vehicle, 100% 7α,25-dihydroxycholesterol control; 2,400 tested, under 10 active; activation, % at 5 µM; shares compounds with EBI2 antag;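 active = activation of at least 50%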
bGal cs: inhibits E. coli beta-galactosidase, counter-screen for EBI2 antagonists; shares compounds with EBI2 antag; purified beta-galactosidase, luminescent Galacton Star, 15 min; inhibition, % at 5 µM; AID 652176; 2,400 compounds, 1% hits;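 active = replicate-average signal at least 3 plate SD below neutral wells, shown as high inhibition, flagging enzyme-inhibiting false positives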;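 also: higher means stronger loss of beta-gal luminescence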
Of the large screens only hits and unclear results are named; the others gave an inactive call (follow-up assays come after a bar, where shown).

COc1ccc(C(O)(C(=O)NNc2ccc(C)cc2)c2cccs2)cc1 (stereo unspecified)	none
O=C(c1ccc(F)c(F)c1)N1CCCc2ccccc21	none
CCN(CC)c1ccc(NC(=O)COc2ccc(C)cc2)cc1	EBI2 antag 48.2 | EBI2 conf inactive | EBI2 agonist inactive | bGal cs inactive
Cc1ccc(OCC(=O)Nc2ccc(N(C)C)cc2)cc1	none
Cc1cc2oc(=O)cc(CN(Cc3ccccc3)Cc3ccccc3)c2cc1Cl	EBI2 antag 52 (no result: APJ antag, CCR6 antagonist, APJ ag) | EBI2 conf 51 | EBI2 agonist inactive | bGal cs inactive
C/C(Cc1ccccc1)=N\NC(=O)CNC(=O)COc1ccccc1	none
COc1ccc(/C=C/c2ccc3c(Br)ccc(O)c3n2)cc1	none
Cc1ccc(Oc2ccc(Oc3ccc(C)cc3)nn2)cc1	EBI2 antag 92 | EBI2 conf 89 | EBI2 agonist inactive | bGal cs inactive
O=C(/C=C/c1ccc(Cl)c(Cl)c1)N1CCOCC1	EBI2 antag 57 | EBI2 conf 55 | EBI2 agonist inactive | bGal cs inactive
O=[N+]([O-])c1nc2ccccc2[nH]1	none (no result: APJ antag, APJ ag)
CCc1nc2ccc(C(=O)NCCOc3ccc(OC)cc3)cn2c1N(C)Cc1ccc(N(C)C)cc1	EBI2 antag 49 (no result: APJ antag, CCR6 antagonist, APJ ag) | EBI2 conf inactive | EBI2 agonist inactive | bGal cs inactive
Cc1ccc2c(c1)[C@H]1[C@H](CO2)[C@H](c2ccccc2)[C@]2(C)C(=O)N(Cc3ccc(Cl)cc3)CC(=O)N12	EBI2 antag 47.8 | EBI2 conf inactive | EBI2 agonist inactive | bGal cs inactive
Cc1ccc(/C=C/C(=O)NCc2ccncc2)cc1	EBI2 antag 63.6 | EBI2 conf inactive | EBI2 agonist inactive | bGal cs inactive
O=[N+]([O-])c1ccc(Sc2cccc3cccnc23)cc1	none
O=C(c1ccco1)N1CCc2[nH]nc(-c3ccc(Cl)cc3)c2C1	EBI2 antag 41.4 | EBI2 conf inactive | EBI2 agonist inactive | bGal cs inactive
COc1ccc2[nH]cc(CCNC(=O)/C=C/[C@H]3O[C@@H](n4cc(C)c(=O)[nH]c4=O)C[C@@H]3O)c2c1	none (no result: APJ antag, CCR6 antagonist, APJ ag)
CCCCNC(=O)C1(C)CCCCN1Cc1ccccc1-c1ccccc1 (stereo unspecified)	none (no result: APJ antag, CCR6 antagonist, APJ ag)
O=S(=O)(Nc1cccnc1)c1cccc(C(F)(F)F)c1	none
COc1ccc(N2CC(C(=O)NC3CCSC3=O)CC2=O)cc1 (stereo unspecified)	none
c1ccc(-c2csc(Nc3ccc4c(c3)OCO4)n2)cc1	EBI2 antag 44.5 (no result: APJ antag, CCR6 antagonist, APJ ag) | EBI2 conf inactive | EBI2 agonist inactive | bGal cs inactive
C/C(=N\NC(=O)C1CCCN(S(=O)(=O)c2ccccc2)C1)c1ccncc1 (stereo unspecified)	none
Nc1ccccc1N=Nc1ccccc1N	none
Cn1c(NCc2ccco2)nc2c1c(=O)n(Cc1ccc(Cl)c(Cl)c1)c(=O)n2C	EBI2 antag 46 | EBI2 conf inactive | EBI2 agonist inactive | bGal cs inactive
CCCCSc1nc2ccc(Nc3nc(N4CCOCC4)nc(N4CCOCC4)n3)cc2s1	EBI2 antag 46 | EBI2 conf inactive | EBI2 agonist inactive | bGal cs inactive
COc1ccc(Nc2nc(-c3sc(C)nc3C)cs2)cc1	EBI2 antag 53 | EBI2 conf 53 | EBI2 agonist inactive | bGal cs inactive
COCc1c(C(=O)N(C)Cc2ccccc2N2CCCC2)oc2ccccc12	none
Cc1nn(-c2ccccc2)c(C)c1C(=O)OCC(=O)N(C)c1c(N)n(Cc2ccccc2)c(=O)[nH]c1=O	none
O=C(NCc1cccs1)C(=O)NCC(c1ccco1)N1CCN(c2ccccc2F)CC1 (stereo unspecified)	EBI2 antag 52.1 | EBI2 conf inactive | EBI2 agonist inactive | bGal cs inactive
Cc1ccc(-c2cc3nc(-c4ccccc4)cc(N)n3n2)cc1	none
CC(=O)c1ccc(NC(=O)C(C)n2nc(-c3ccccc3)c3cc(Cl)ccc32)cc1 (stereo unspecified)	EBI2 antag 44 | EBI2 conf inactive | EBI2 agonist inactive | bGal cs inactive
CCCOc1ccc(C(=O)NNC(=S)NC(C)=O)cc1	none
O=C(NCCc1c[nH]c2ccccc12)C(=O)NCC(c1ccco1)N1CCN(c2ccccc2)CC1 (stereo unspecified)	EBI2 antag 36 | EBI2 conf inactive | EBI2 agonist inactive | bGal cs inactive
COc1ccc(C(C)=O)cc1COC(=O)C1CCN(C(=O)c2ccc(Cl)cc2)CC1	EBI2 antag 77 | EBI2 conf inactive | EBI2 agonist inactive | bGal cs inactive
Cc1cc(C)nc(SC2=CS(=O)(=O)c3ccccc32)n1	none
O=C(COc1ccccc1)N1CCN(c2nnc(-c3ccccc3)c3ccccc23)CC1	EBI2 antag 71.2 | EBI2 conf inactive | EBI2 agonist inactive | bGal cs inactive
CCN(c1ccccc1)S(=O)(=O)c1ccc(Cl)c(NC(=O)CN(C)Cc2cccc(F)c2)c1	none (no result: APJ antag, APJ ag)
COc1ccc(C2CC(c3ccc(Br)cc3)=NN2C(=S)Nc2ccccc2)cc1 (stereo unspecified)	none
Cc1ccccc1S(=O)(=O)NC(=O)C1(C)CCN1C(=O)C(C)(C)c1ccccc1 (stereo unspecified)	none (no result: APJ antag, CCR6 antagonist, APJ ag)
Cc1ccccc1Oc1ncnc2oc(-c3ccccc3)cc12	EBI2 antag 65 | EBI2 conf inactive | EBI2 agonist inactive | bGal cs inactive
CCCCOc1ccc(NC(=O)CN2CCN(Cc3ccccc3)CC2)cc1	none
Cc1nc(N2CCN(Cc3ccc4c(c3)OCO4)CC2)c2cc(-c3ccccc3)sc2n1	EBI2 antag 38 | EBI2 conf inactive | EBI2 agonist inactive | bGal cs inactive
CC1CC(C)CN(c2ncc3c(n2)CC(c2ccc(Cl)cc2)CC3=O)C1 (stereo unspecified)	EBI2 antag 57.0 | EBI2 conf inactive | EBI2 agonist inactive | bGal cs inactive
CCOC(=O)[C@]12CCC=C1N(Cc1ccc3c(c1)OCO3)C(=O)[C@H](CC(=O)NCc1cccs1)C2	none (no result: APJ antag, CCR6 antagonist, APJ ag)

Compound activity from PubChem.
